Bioassay records deposited in PubChem BioAssay by The Scripps Research Institute Molecular Screening Center.
A selection: hits, their analogues and other compounds. The true share with any hit is near 1.6%.
MBD2 inh – inhibitors of human MBD2 binding to methylated oligonucleotide. TR-FRET. inhibition, % at 4.4 µM. 370,000 compounds, 0.31% hits. AID 686964; in the data active = inhibition above about 13%
Target sequence (Q9UBB5 whole entry, looked up): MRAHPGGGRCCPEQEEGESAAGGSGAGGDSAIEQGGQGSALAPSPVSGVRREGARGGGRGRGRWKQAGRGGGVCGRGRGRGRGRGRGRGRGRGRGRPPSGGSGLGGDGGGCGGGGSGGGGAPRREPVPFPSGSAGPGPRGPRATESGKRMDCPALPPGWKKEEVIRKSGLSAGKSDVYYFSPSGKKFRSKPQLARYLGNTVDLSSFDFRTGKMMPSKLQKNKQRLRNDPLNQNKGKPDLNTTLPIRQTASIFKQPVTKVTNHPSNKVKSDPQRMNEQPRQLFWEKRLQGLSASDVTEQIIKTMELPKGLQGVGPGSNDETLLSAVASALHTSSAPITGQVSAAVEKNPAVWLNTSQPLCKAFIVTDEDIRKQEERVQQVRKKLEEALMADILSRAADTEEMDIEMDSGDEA
UHRF1 binding – human UHRF1 methylated DNA binding inhibitors; Q96T88; 370,000 compounds, 0.75% hits; UHRF1 binding to methylated oligo, TR-FRET; inhibition, % at 4.4 µM; AID 687016; in the data active = inhibition above about 21%;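 note: UHRF1 SRA domain binding a hemimethylated CpG hairpin DNA probe; 0% = median of test compound wells and 100% = reference inhibitor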
TDP2 inh – TDP2 (human) inhibition, absorbance primary screen | inhibition, % at 12.8 µM | 370,000 compounds, 0.34% hits | AID 720702 | recombinant TDP2, T5PNP hydrolysis, p-nitrophenol absorbance 415 nm;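 active = inhibition above the mean of all tested compounds plus 3 SD, set per campaign, cut at about 25% in these data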;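 note: 0% = DMSO with enzyme and 100% = buffer with substrate but no TDP2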
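Test system: human TDP2 enzyme; Input: 120 nM TDP2 per well; Buffer or medium: Mg2+-containing Tris-HCl buffer, pH 7.5; Reagent: 5 mM T5PNP; Dosing: 12.8 µM single point, 1% DMSO; Incubation: reaction 2 h, 37 °C; Detection: p-Nitrophenol epi absorbance; Read-out: % inhibition relative to enzyme-containing and enzyme-free wells; Replicates: single well per compound.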
LEDGF integ inh – blocks HIV-1 LEDGF/p75-dependent DNA integration | TR-FRET IN-LEDGF/p75 DNA integration, Eu/Cy5 | inhibition, % at 3.7 µM | 370,000 compounds, 0.64% hits | AID 743269;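 active = inhibition above the screen-wide mean plus 3 SD, cut at about 13% in these data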;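 note: signal is the Cy5 over europium emission ratio at 671 and 618 nm; 0% = plate median of compound wells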
* = called active by the depositor.

`Cc1cc(-c2n[nH]c(=S)n2N=Cc2ccc(OCc3ccccc3)cc2)n[nH]1` gave MBD2 inh -4, UHRF1 binding -2, TDP2 inh 3 and LEDGF integ inh 2.
Cc1ccccc1-n1c(O)cc(=O)[nH]c1=S was read as MBD2 inh 8, UHRF1 binding 21*, TDP2 inh 4 and LEDGF integ inh -8.
For CCOC(=O)C1CCCN(C(=O)c2c(-c3ccccc3Cl)noc2C)C1 (stereo not drawn) the results were MBD2 inh -1, UHRF1 binding -1, TDP2 inh -3 and LEDGF integ inh -1.
`CCCCNC(=O)NCCN1CCOCC1` gave MBD2 inh 5, UHRF1 binding 35*, TDP2 inh 11 and LEDGF integ inh -4.
For O=S(=O)(NCC(c1cccnc1)N1CCOCC1)c1ccc(Cl)cc1 (stereo not drawn) the results were MBD2 inh -6, UHRF1 binding 25*, TDP2 inh 9 and LEDGF integ inh 1.
For CC1CCC(NC(=O)C2CCC(CNS(=O)(=O)c3ccccc3)CC2)CC1 (stereo not drawn) the results were MBD2 inh 2, UHRF1 binding 7, TDP2 inh 0 and LEDGF integ inh 8.
`CN(CCO)c1ccc2c(c1)Oc1ccccc1CN(Cc1cn(Cc3ccc(F)cc3)nn1)S2(=O)=O` gave MBD2 inh 2, UHRF1 binding 5, TDP2 inh -2 and LEDGF integ inh 4.
For C=CCN1C/C(=C/c2ccccc2)N2C(=O)CC(c3ccccc3)N=C12 (stereo not drawn) the results were MBD2 inh 0, UHRF1 binding 0, TDP2 inh -24 and LEDGF integ inh 2.
O=[N+]([O-])c1ccccc1N=Nc1ccc(O)cc1O was read as MBD2 inh -5, UHRF1 binding -2, TDP2 inh 8 and LEDGF integ inh -4.
`CC(C)n1nnnc1-c1ccc(Cl)cc1` gave MBD2 inh 2, UHRF1 binding 21*, TDP2 inh -7 and LEDGF integ inh 3.
For N/C(=N\OC(=O)Cc1cccs1)c1ccccc1 the results were MBD2 inh 9, UHRF1 binding 21*, TDP2 inh 7 and LEDGF integ inh -2.
`Cc1ccc(CN(Cc2cc3cc4c(cc3[nH]c2=O)OCCO4)Cc2nnnn2Cc2ccco2)cc1` gave MBD2 inh 0, UHRF1 binding 3, TDP2 inh -10 and LEDGF integ inh 17*.
CCN1/C(=C/c2ccc3cc(C)ccc3[n+]2C)Sc2ccc3sccc3c21 was read as MBD2 inh 5, UHRF1 binding 41*, TDP2 inh 2 and LEDGF integ inh 4.
For Nc1sccc1C(=O)c1ccc(Cl)cc1 the results were MBD2 inh -7, UHRF1 binding 30*, TDP2 inh 2 and LEDGF integ inh 0.
`CC1CCN(C(=O)C2CCCN(C(=O)c3ccc4c(c3)NC(=O)CS4)C2)CC1` (stereo not drawn) gave MBD2 inh -5, UHRF1 binding 0, TDP2 inh 4 and LEDGF integ inh 3.
Screening O=C1CS/C(=N\N=C\c2ccccc2Cl)N1CC1CC1 returned MBD2 inh 11, UHRF1 binding 25*, TDP2 inh 4 and LEDGF integ inh 1.
For O=c1oc2ccccc2c(NCCO)c1[N+](=O)[O-] the results were MBD2 inh 1, UHRF1 binding 41*, TDP2 inh -10 and LEDGF integ inh 1.
For O=C(O)c1cc(-c2c[nH]c3ccccc23)nc2ccc3ccccc3c12 the results were MBD2 inh 1, UHRF1 binding 21*, TDP2 inh 5 and LEDGF integ inh 1.
For COC(=O)[C@]12C[C@H](CC(=O)N3CCN(C(=O)C4CC4)CC3)C(=O)N(Cc3ccccc3)C1=C[C@H](C(C)C)O[C@@H]2C1CC1 the results were MBD2 inh -3, UHRF1 binding 2, TDP2 inh 0 and LEDGF integ inh 0.
Screening COc1ccccc1CNC(=O)COC(=O)c1cc(C)nc2ccccc12 returned MBD2 inh 3, UHRF1 binding 0, TDP2 inh -6 and LEDGF integ inh -2.
For Cc1cccc(N=[N+]([O-])c2cccc(C)n2)n1 the results were MBD2 inh -2, UHRF1 binding 42*, TDP2 inh 1 and LEDGF integ inh 5.
O=C(NC1CCCC1)c1n[nH]c2ccccc12 was read as MBD2 inh -5, UHRF1 binding 45*, TDP2 inh 8 and LEDGF integ inh -2.
`CC(C)(C)c1ccc(-c2noc(CCC(=O)NC3CC3)n2)cc1` gave MBD2 inh 3, UHRF1 binding -2, TDP2 inh 4 and LEDGF integ inh -3.
